Data on two compounds can be found in ChEMBL document CHEMBL4261484, “Design, synthesis and anticonvulsant-analgesic activity of new N-[(phenoxy)alkyl]- and N-[(phenoxy)ethoxyethyl]aminoalkanols” (Medchemcomm, 2017).

Molecules are shown by their SMILES. The source made the active and inactive calls.

The subject of series [1] is Mus musculus. The experiment in a line: Toxicity in mouse at 25 mg/kg, ip measured during maximal electroshock seizure test. The class given is organism-based. The conditions noted are these: in vivo. For orientation: The maximal electroshock test induces tonic seizures with an electrical stimulus.
For series [2], the system named is Mus musculus. The experiment in a line: Anticonvulsant activity in mouse assessed as protection against subcutaneous pentylenetetrazole-induced seizures at 100 mg/kg, ip measured for 30 mins post pentylenetetrazole challenge at 0.5 hrs after compound dosing relative to control. The class given is functional.
The test system of series [3] is Mus musculus. The experiment in a line: Toxicity in mouse assessed as effect on spontaneous activity at 24 mg/kg, ip measured for 30 mins by photoresistor actometer relative to control. The class given is organism-based. The conditions noted are these: in vivo, 0.5 h. Put shortly: (§1)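 Mice dosed ip; locomotor activity by photoresistor actometers counting light-beam interruptions. Each mouse was habituated 30 min in a cage, then crossings were counted over a 30 min session. Data are mean ± SEM and % change vs control; unpaired t test.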

The test system of series [4] is Mus musculus. The experiment in a line: Anticonvulsant activity in mouse assessed as protection against subcutaneous pentylenetetrazole-induced seizures by measuring latency time of tonic seizures at 100 mg/kg, ip measured for 30 mins post pentylenetetrazole challenge at 0.5 hrs after compound dosing (reference value: 562.8 to 614.9 secs). The class given is functional.

Series [5] deals with Mus musculus. The experiment in a line: Neurotoxicity in mouse assessed as motor impairment by measuring loss of coordination at 24 mg/kg, ip measured for 60 secs by chimney test relative to control. The conditions noted are these: in vivo, 1 min. The class given is toxicity, organism-based. Put shortly:
(§2)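 Mice dosed ip; trained, selected animals placed in a horizontal tube 25 cm long and 2.5 cm in diameter, then tube reversed so mice must climb out backward. Read-outs: escape time (s) ± SEM and % animals losing coordination versus control. Unpaired t test.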

For series [6], the system named is Mus musculus. The experiment in a line: Toxicity in mouse at 100 mg/kg, ip measured during maximal electroshock seizure test. The class given is organism-based. The note with it: in vivo.
Series [7] deals with Mus musculus. The experiment in a line: Analgesic activity in mouse assessed as decrease in time of paw licking during phase 2 at 24 mg/kg, ip measured for 15 to 30 mins by formalin test relative to control. The class given is functional. On the set-up: scale not given: the % may be the effect or the level left. In short, it runs like this: (§3)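 Formalin test in mice: 20 μL of 5% formalin injected intraplantarly into the right hind paw. Each mouse was observed alone in a glass beaker for 30 min. Time (s) spent licking or biting the injected paw was recorded at 0–5 min (acute phase) and 15–30 min (inflammatory phase).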

The subject of series [8] is Mus musculus. The experiment in a line: Toxicity in mouse at 30 mg/kg, ip measured during maximal electroshock seizure test. The class given is organism-based. The note with it: in vivo.
Series [9] concerns Mus musculus. The experiment in a line: Anticonvulsant activity in mouse assessed as protection against maximal electroshock-induced seizures at 100 mg/kg, ip. The class given is functional, organism-based. In short, it runs like this: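 Mice dosed ip; maximal seizures induced by auricular electroshock (25 mA, 500 V, 50 Hz, 0.2 s). Endpoint: hind-limb tonic extension; animals without it scored protected. Read-out is number protected over number tested.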

The test system of series [10] is Mus musculus. The experiment in a line: Neurotoxicity in mouse assessed as motor impairment by measuring time of escaping from chimney at 24 mg/kg, ip measured for 60 secs (reference value: 8.87 +/- 1.79 secs). The class given is toxicity, organism-based. The conditions noted are these: in vivo, 1 min. Put shortly:
as §2

The test system of series [11] is Mus musculus. The experiment in a line: Anticonvulsant activity in mouse assessed as increase in electroconvulsive threshold at 10 mg/kg, ip by maximal electroshock seizure threshold test relative to control. The class given is functional.
Series [12] has as its system Mus musculus. The experiment in a line: Toxicity in mouse at 20 mg/kg, ip measured during maximal electroshock seizure test. The note with it: in vivo. The class given is organism-based.
The subject of series [13] is Mus musculus. The experiment in a line: Anticonvulsant activity in ip dosed mouse assessed as protection against maximal electroshock-induced seizures. The class given is functional. In short, it runs like this:
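Mice were dosed ip. Maximal seizures were induced by auricular electrodes (25 mA, 500 V, 50 Hz, 0.2 s). Absence of hind-limb tonic extension counted as protection. […] Motor impairment was scored on a 10 rpm rotarod, giving TD50 the same way.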

The test system of series [14] is Mus musculus. The experiment in a line: Analgesic activity in mouse assessed as decrease in time of paw licking during phase 1 at 24 mg/kg, ip measured for 5 mins by formalin test relative to control. The class given is functional. Further details: scale not given: the % may be the effect or the level left. Put shortly:
as §3

In series [15] the test system is Mus musculus. The experiment in a line: Anticonvulsant activity in mouse assessed as current strength required to induce tonic hind-limb extension in 50% of the animals at 10 mg/kg, ip by maximal electroshock seizure threshold test (reference value: 6.05 to 8.13 mA). The class given is functional.
Series [16] can be described thus: Protection index, ratio of TD50 for neurotoxicity in ip dosed mouse by rotarod test to ED50 for anticonvulsant activity in mouse by maximal electroshock seizure test. The class given is toxicity, organism-based. The note with it: in vivo, read-out: Ratio TD50/ED50. (In general: Falling from the rotarod earlier than controls is read as motor impairment.)
The subject of series [17] is Mus musculus. The experiment in a line: Toxicity in mouse assessed as effect on spontaneous activity at 69 mg/kg, ip measured for 30 mins by photoresistor actometer relative to control. The class given is organism-based. The conditions noted are these: in vivo, 0.5 h. Put shortly:
as §1

Series [18] deals with HepG2. The experiment in a line: Cytotoxicity against human HepG2 cells assessed as effect on cell viability at 10 to 250 uM after 24 hrs by MTT assay. The class given is cell-based. The conditions noted are these: hepg2, 24 h. In short, it runs like this: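 HepG2 cells grown in MEM with 10% FBS (37 °C, 5% CO2) and seeded at 1 × 10^4. After overnight culture, exposed to 10–250 μM for 24 h. MTT for 3 h, formazan dissolved, OD 570 nm. Viability is % of control ± SEM from three independent experiments.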
Background: Tetrazolium assays rely on reduction of a dye to a coloured formazan, in cell work by metabolically active cells.

The nature of series [19]: Neurotoxicity in ip dosed mouse assessed as motor impairment measured for one min by rotarod test. The class given is toxicity, organism-based. The note with it: in vivo. In short, it runs like this: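 Mice trained on an accelerating rotarod, then tested at least 24 h later after ip pretreatment, on a rod turning at 10 rpm. Neurotoxicity was scored as failure to stay on the rod for one minute. Read-out is mice impaired over mice tested.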

Series [20] relates to SH-SY5Y. The experiment in a line: Potentiation of H2O2-induced cytotoxicity against human SH-SY5Y cells at 10^-8 to 10^-6 M after 72 hrs by LDH release assay. The class given is cell-based. Put shortly: (§4)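 SH-SY5Y cells in 1% FBS given 10^-8 to 10^-5 M for 72 h, with H2O2 (0.5 mM) added for the last 24 h. LDH released into medium measured at 490 nm and normalized to vehicle cells without H2O2. Dunnett's test after one-way ANOVA.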

Series [21] relates to Mus musculus. The experiment in a line: Anticonvulsant activity in mouse assessed as current strength required to induce tonic hind-limb extension in 50% of the animals at 30 mg/kg, ip by maximal electroshock seizure threshold test (reference value: 6.05 to 8.13 mA). The class given is functional.
Series [22] relates to SH-SY5Y. The experiment in a line: Potentiation of H2O2-induced cytotoxicity against human SH-SY5Y cells at 10^-5 M after 72 hrs by LDH release assay. The class given is cell-based. The conditions noted are these: 10 µM. In short, it runs like this: as §4
Series [23] has as its system Mus musculus. The experiment in a line: Neurotoxicity in mouse assessed as motor impairment by measuring loss of coordination at 69 mg/kg, ip measured for 60 secs by chimney test relative to control. The note with it: in vivo, 1 min. The class given is toxicity, organism-based. In short, it runs like this:
as §2

The subject of series [24] is HepG2. The experiment in a line: Cytotoxicity against human HepG2 cells assessed as effect on cell viability at 10 to 250 uM after 24 hrs by neutral red assay. The class given is cell-based. The note with it: hepg2, 24 h. In short, it runs like this: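 HepG2 cells seeded at 5 × 10^4 per well, then after 24 h given medium with 10–250 μM for 24 h. Viability by neutral red staining, OD 570 nm. Results are % of control ± SEM, three independent experiments.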

For series [25], the system named is Mus musculus. The experiment in a line: Anticonvulsant activity in mouse assessed as increase in electroconvulsive threshold at 30 mg/kg, ip by maximal electroshock seizure threshold test relative to control. The class given is functional.
Series [26] in a line: Cytotoxicity against mouse CRL-2541 cells assessed as effect on cell viability at 10 to 250 uM after 24 hrs by MTT assay. The class given is cell-based.
Series [27] deals with Mus musculus. The experiment in a line: Toxicity in mouse at 60 mg/kg, ip measured during maximal electroshock seizure test. The class given is organism-based. The note with it: in vivo.
Series [28] relates to SH-SY5Y. The experiment in a line: Cytotoxicity against human SH-SY5Y cells 10^-8 to 10^-4 M after 24 hrs by MTT assay. The class given is cell-based.
Series [29] has as its system Mus musculus. The experiment in a line: Analgesic activity in mouse assessed as decrease in time of paw licking during phase 1 at 69 mg/kg, ip measured for 5 mins by formalin test relative to control. The class given is functional. Further details: scale not given: the % may be the effect or the level left. In short, it runs like this: as §3
The test system of series [30] is SH-SY5Y. The experiment in a line: Potentiation of H2O2-induced cytotoxicity against human SH-SY5Y cells at 10^-6 to 10^-5 M after 24 hrs by MTT assay. The class given is cell-based.
Series [31] deals with Mus musculus. The experiment in a line: Neurotoxicity in mouse assessed as motor impairment by measuring time of escaping from chimney at 69 mg/kg, ip measured for 60 secs (reference value: 8.87 +/- 1.79 secs). The conditions noted are these: in vivo, 1 min. The class given is toxicity, organism-based. Put shortly:
as §2

The test system of series [32] is SH-SY5Y. The experiment in a line: Cytotoxicity against human SH-SY5Y cells 10^-8 to 10^-4 M after 72 hrs by LDH release assay. The class given is cell-based. In short, it runs like this: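 SH-SY5Y cells grown in DMEM with 10% FBS, then seeded at 15000 per well in 1% FBS a day ahead. Treated with 10^-8 to 10^-4 M (water-dissolved) for 72 h, with vehicle controls and triton as positive control. LDH in medium read at 490 nm, expressed as % of vehicle-treated cells. Dunnett's test after one-way ANOVA.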

Series [33] has as its system Mus musculus. The experiment in a line: Analgesic activity in mouse assessed as decrease in time of paw licking during phase 2 at 69 mg/kg, ip measured for 15 to 30 mins by formalin test relative to control. The class given is functional. On the set-up: scale not given: the % may be the effect or the level left. In short, it runs like this:
as §3

The subject of series [34] is Mus musculus. The experiment in a line: Toxicity in mouse at 80 mg/kg, ip measured during maximal electroshock seizure test. The class given is organism-based. The note with it: in vivo.

The term ED50 denotes the midpoint of the dose-response relation. With `Cc1cccc(Cl)c1OCCOCCNCC(O)c1ccccc1` (racemic), the Activity result is recorded as “Non-Toxic” in the series on Mus musculus [1]; 44.39% in the series with Mus musculus [3]; 0% in the series on Mus musculus [5]; “Non-Toxic” in the series with Mus musculus [6]; 8.8% in the series on Mus musculus [7]; “Non-Toxic” with Mus musculus [8]. Besides, the Activity with Mus musculus [11] is reported as 56.64%; with Mus musculus [12] it was “Non-Toxic”; with Mus musculus [14], 8.57%; with Mus musculus [15] it was 11.09 mA. Moreover, the outcome in the series on Mus musculus [2] was inactive. The Time in the series with Mus musculus [4] is recorded as 219.6 s; in the series with Mus musculus [10], 3.5 s. Also, the outcome with Mus musculus [9] was Active. The ED50 in the series with Mus musculus [13] was 23.9 mg/kg. The selectivity ratio in series [16] was found to be 4.3.
One may read the TD50 as the dose at which the toxic effect under study appears in half of the subjects. In the case of `Cc1cccc(OCCOCCN2CCCC(O)C2)c1C.Cl` (stereo not given), the result with Mus musculus [2] was inactive. Further, the Time in the series with Mus musculus [4] amounted to 564.8 s; in the series on Mus musculus [31] it was 4.75 s. Besides, the Activity with Mus musculus [17] is reported as 14.98%; with HepG2 [18], “Non-Toxic”; with SH-SY5Y [20], “Non-Toxic”; in the series with Mus musculus [21] it was 13.18 mA; with SH-SY5Y [22], “Toxic”; with Mus musculus [23] it was 0%. Also, the Activity entry is reported as “Non-Toxic” with HepG2 [24]; 75.03% in the series on Mus musculus [25]; “Non-Toxic” in the series with Mus musculus [6]; “Non-Toxic” in series [26]; “Non-Toxic” in the series with Mus musculus [27]; “Non-Toxic” in the series on SH-SY5Y [28]. The Activity was 13.74% in the series on Mus musculus [29]; “Toxic” with SH-SY5Y [30]; “Non-Toxic” in the series with SH-SY5Y [32]; 64.59% with Mus musculus [33]; “Non-Toxic” with Mus musculus [34]. Also, the TD50 at 1 min in [19] worked out at 122 mg/kg. For the same compound, the result with Mus musculus [9] was Active. Moreover, in the series with Mus musculus [13], the ED50 was determined as 68.7 mg/kg. Moreover, the selectivity ratio in series [16] was 1.77.
